# Measurements collected from several papers.
# Target: Testis-specific serine/threonine-protein kinase 1 (TSSK1B, Homo sapiens, UniProt Q9BXA7)
# Sequence (Q9BXA7 1-367, as in one of the studies): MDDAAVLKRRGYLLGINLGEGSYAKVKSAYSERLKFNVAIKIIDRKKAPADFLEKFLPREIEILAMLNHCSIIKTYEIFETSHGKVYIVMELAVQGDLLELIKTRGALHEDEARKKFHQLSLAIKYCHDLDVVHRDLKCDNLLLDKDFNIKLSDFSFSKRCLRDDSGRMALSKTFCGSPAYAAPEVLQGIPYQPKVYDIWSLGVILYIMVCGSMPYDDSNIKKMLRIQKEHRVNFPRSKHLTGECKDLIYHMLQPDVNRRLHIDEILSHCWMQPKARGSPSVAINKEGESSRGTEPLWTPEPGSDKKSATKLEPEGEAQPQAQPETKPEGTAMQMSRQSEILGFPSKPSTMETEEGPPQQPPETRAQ
Structure (SMILES),test,setting,measurement,value
Cc1nn(C)cc1-c1nc2c(N3CCN(Cc4ccc(Cl)cc4)CC3)c(Cl)cnc2[nH]1,"binding, competition with immobilised ligand",1 µM,remaining binding,100%
CC(C)(C)c1cc(C=C(C#N)C#N)cc(Br)c1O,"enzyme activity, inhibitor",0.5 µM,remaining activity,95.6%
Cn1cc(-c2cc(F)cc(N3CCn4c(cc5c4CCCC5)C3=O)c2CO)cc(Nc2ccc(N3CCN(C4COC4)CC3)cn2)c1=O,"enzyme activity, inhibitor",0.1 µM,inhibition,9%
COc1cc(Nc2ncc(F)c(Nc3ccc4c(n3)NC(=O)C(C)(C)O4)n2)cc(OC)c1OC,binding,10 µM,inhibition,97%
Nc1ncc(-c2nc(N3CCOCC3)nc(N3CCOCC3)n2)c(C(F)F)n1,"binding, competition with immobilised ligand",10 µM,remaining binding,100%
N#CC1(c2ccccn2)CCN(Cc2cc(C(=O)O)c(=O)n3ccccc23)CC1,"cell-free assay, competition with immobilised ligand",1 µM,remaining binding,74%
COc1ncccc1-c1cnn2ccc(N3CCN(C(=O)OC(C)C)CC3)nc12,"binding, competition with immobilised ligand",1 µM,remaining binding,54%
O=c1[nH]c2ccccc2n1C1CCN(Cc2ccc(-c3[nH]c4cc5ncnc5cc4nc3-c3ccccc3)cc2)CC1,cell-free assay,0.5 µM,remaining signal,96.5%
Cn1cncc1[C@@](O)(COc1ccc(C#N)cc1-c1ccc(OC(F)(F)F)cc1)c1ccc(C#N)cc1,"cell-free assay, competition with immobilised ligand",1 µM,remaining binding,70%
Cn1cc(-c2cccc(N3CCc4c(sc5c4CC(C)(C)C5)C3=O)c2CO)cc(Nc2ccncn2)c1=O,"enzyme activity, inhibitor",1 µM,inhibition,5%
